One block for each compound: values may come before it. Calls of active or inactive are those of the source. No cut-off for these calls is given here.
Experiments:
[1] = biological target: Signal transducer and activator of transcription 3 (Homo sapiens) (UniProt P40763); test: Binding to STAT3 in human MCF10A cells transformed with H-ras at 5 to 30 uM after 24 hrs using HRP-streptavidin by Western blot analysis; details: MCF-10A
[2] = biological target: Signal transducer and activator of transcription 3 (Homo sapiens) (UniProt P40763); test: Inhibition of STAT3 transcriptional activity in human oncostatin M-stimulated HeLa cells at 10 uM after 24 hrs by luciferase reporter gene assay; type: cell-based
Outline: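 HeLa cells carrying a STAT3-luciferase reporter pretreated with DMSO or compound (10 µM) for 24 h, stimulated with oncostatin M 10 ng/mL for 5 h, then luciferase reporter activity measured.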

[3] = biological target: Signal transducer and activator of transcription 3 (Homo sapiens) (UniProt P40763); test: Inhibition of STAT3 phosphorylation in human MCF10A cells transformed with H-ras at 10 uM after 24 hrs by Western blot analysis; type: cell-based; details: MCF-10A
Outline: (§1)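 Immunoblot of STAT3 phosphorylation in MCF10A-ras cells after 24 h treatment at 5 and 10 µM (analogs at 10 µM). In a thiol-reducing arm, cells got 0.5 mM DTT for 1 h before 10 µM compound for 24 h.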

[4] = biological target: Signal transducer and activator of transcription 3 (Homo sapiens) (UniProt P40763); test: Inhibition of STAT3 phosphorylation in human MCF10A cells transformed with H-ras at 5 to 10 uM after 24 hrs by Western blot analysis; type: cell-based; details: MCF-10A
Outline: as §1

[5] = biological target: Signal transducer and activator of transcription 3 (Homo sapiens) (UniProt P40763); test: Inhibition of STAT3 phosphorylation in human MCF10A cells transformed with H-ras at 1 to 10 uM after 24 hrs by Western blot analysis; type: cell-based; details: MCF-10A
Outline: (§2)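 MCF10A-ras cells treated at the indicated concentrations for 24 h; lysates immunoblotted for p-STAT3, total STAT3 and p-STAT1.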

[6] = biological target: T1, Signal transducer and activator of transcription 1-alpha/beta (Homo sapiens) (UniProt P42224); test: Inhibition of STAT1 phosphorylation in human MCF10A cells transformed with H-ras at 1 to 10 uM after 24 hrs by Western blot analysis; type: cell-based; details: MCF-10A
T1 sequence (whole entry): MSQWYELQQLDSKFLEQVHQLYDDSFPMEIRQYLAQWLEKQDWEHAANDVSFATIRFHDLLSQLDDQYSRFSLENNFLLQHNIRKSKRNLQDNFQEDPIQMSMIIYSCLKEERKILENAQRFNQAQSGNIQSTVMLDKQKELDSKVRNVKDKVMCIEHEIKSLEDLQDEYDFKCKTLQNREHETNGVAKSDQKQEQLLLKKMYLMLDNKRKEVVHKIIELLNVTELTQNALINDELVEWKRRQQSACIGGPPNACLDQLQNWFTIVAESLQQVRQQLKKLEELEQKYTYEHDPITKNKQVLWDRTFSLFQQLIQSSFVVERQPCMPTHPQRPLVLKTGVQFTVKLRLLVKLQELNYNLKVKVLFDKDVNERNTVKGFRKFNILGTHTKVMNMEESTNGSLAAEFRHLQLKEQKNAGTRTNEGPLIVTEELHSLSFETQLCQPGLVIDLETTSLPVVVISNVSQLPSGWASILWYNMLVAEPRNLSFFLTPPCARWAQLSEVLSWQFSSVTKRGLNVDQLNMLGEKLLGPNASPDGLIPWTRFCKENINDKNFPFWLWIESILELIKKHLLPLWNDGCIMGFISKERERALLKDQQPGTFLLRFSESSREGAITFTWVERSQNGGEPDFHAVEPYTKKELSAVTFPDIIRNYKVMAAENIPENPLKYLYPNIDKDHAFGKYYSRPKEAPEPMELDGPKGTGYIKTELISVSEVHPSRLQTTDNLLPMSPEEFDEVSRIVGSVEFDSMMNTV
Outline: as §2

[7] = Cytotoxicity against wild type human MCF10A cells at 2 uM after 24 hrs; type: cell-based; details: mcf-10a
Outline: (§3)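 MCF10A and MCF10A-ras cells exposed to each inhibitor for 24 h, then cytotoxicity measured.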

MCF-10A = test: Cytotoxicity against human MCF10A cells transformed with H-ras at 2 uM after 24 hrs; type: functional, cell-based
Outline: as §3

MCF7 = test: Cytotoxicity against human MCF7 cells at 1 to 5 uM after 24 hrs; type: functional, cell-based
Outline: (§4)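 MCF7 and MDA-MB-231 breast cancer cells treated at the indicated concentrations for 24 h; viability then assessed.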

MDA-MB-231 = test: Cytotoxicity against human MDA-MB-231 cells at 1 to 5 uM after 24 hrs; type: functional, cell-based
Outline: as §4

Sequence of Signal transducer and activator of transcription 3 (Homo sapiens) (P40763 whole entry): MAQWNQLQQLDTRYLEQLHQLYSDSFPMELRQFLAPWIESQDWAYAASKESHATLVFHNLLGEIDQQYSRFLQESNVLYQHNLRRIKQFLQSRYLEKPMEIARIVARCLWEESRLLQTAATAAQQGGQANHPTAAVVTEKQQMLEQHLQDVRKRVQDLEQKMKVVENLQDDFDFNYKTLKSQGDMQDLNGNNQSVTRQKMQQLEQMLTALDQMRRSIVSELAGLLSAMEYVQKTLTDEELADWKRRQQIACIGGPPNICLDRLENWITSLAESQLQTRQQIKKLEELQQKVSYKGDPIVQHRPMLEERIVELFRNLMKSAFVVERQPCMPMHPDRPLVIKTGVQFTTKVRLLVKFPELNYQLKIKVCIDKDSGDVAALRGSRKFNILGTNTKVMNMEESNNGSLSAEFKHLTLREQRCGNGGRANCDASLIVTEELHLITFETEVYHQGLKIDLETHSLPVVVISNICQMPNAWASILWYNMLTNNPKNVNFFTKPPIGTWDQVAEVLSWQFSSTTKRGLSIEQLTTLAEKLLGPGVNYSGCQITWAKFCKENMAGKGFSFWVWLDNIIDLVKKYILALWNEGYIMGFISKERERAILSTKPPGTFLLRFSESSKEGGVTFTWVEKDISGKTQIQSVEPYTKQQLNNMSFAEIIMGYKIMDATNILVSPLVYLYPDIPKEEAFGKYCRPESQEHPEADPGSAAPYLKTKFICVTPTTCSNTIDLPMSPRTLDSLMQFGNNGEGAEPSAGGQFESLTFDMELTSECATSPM

binding [1]: Active
Structure (SMILES): C=C(C(=O)c1ccc2c(c1OC)C=CC(C)(C)O2)c1ccc(OC/C=C/CNC(=O)CCCC[C@@H]2SC[C@@H]3NC(=O)N[C@@H]32)c(OC)c1

inhibition [2]: inactive
inhibition [3]: inactive
Structure (SMILES): COc1ccc(C(C)C(=O)c2ccc3c(c2OC)C=CC(C)(C)O3)cc1OC (centres undefined)

inhibition [2]: inactive
Structure (SMILES): C=C(c1ccc(OC)c(OC)c1)C(O)c1ccc2c(c1OC)C=CC(C)(C)O2 (centres undefined)

Structure (SMILES): C=C(C(=O)c1ccc2c(c1OC)C=CC(C)(C)O2)c1ccc(OC)c(OC)c1
inhibition [2]: Active
inhibition [4]: Active
inhibition [5]: Active
inhibition [6]: inactive
Activity [7]: Non-toxic
Activity (MCF-10A): Active
Activity (MCF7): Active
Activity (MDA-MB-231): Active

inhibition [2]: inactive
inhibition [3]: inactive
Structure (SMILES): COc1ccc(CC(=O)c2ccc3c(c2OC)C=CC(C)(C)O3)cc1OC

From ChEMBL document CHEMBL3632498, “Identification of small molecule inhibitors of the STAT3 signaling pathway: Insights into their structural features and mode of action” (Bioorg Med Chem Lett, 2015)
